Measured values reported in publication PMC11830134 (BioImpacts : BI, 2023).
“And” between values parts separate entries of the source, which are not always exact repeats. Equal entries are not always repeated.

Legend:
[1] = Short-term stability of aqueous solutions; format: physicochemical; details: aqueous solutions at −20, 4, 25 and 37 °C, compared with fresh samples
How it was run: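 Test peptide aqueous solutions at set concentrations, held at −20, 4, 25 and 37 °C for 72 h. Then quantified by ESI triple-quad MS in flow-injection mode (direct infusion from autosampler). Expressed relative to fresh samples of the same initial concentration.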

[2] = Ex-vivo skin permeation, Franz diffusion cells; format: in vitro ADME, Sprague-Dawley rats; details: for Residual drug in the donor phase / Flux / Permeated drug through the skin: rat skin, mean ± SD, n=3; for Residual drug in the donor phase: after 48h; for Flux / Permeated drug through the skin: saturated solution donor; for Flux: 37 °C; for Flux / Unrecovered/ trapped drug: 48h; for Permeated drug through the skin: over 48h; for Unrecovered/ trapped drug: total applied minus permeated and donor-recovered amounts
How it was run: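 Full-thickness abdominal skin from ~8-week male Sprague-Dawley rats (220-250 g), taken after isoflurane anaesthesia, mounted in upright Franz cells (2.0 cm2). Donor: peptide at saturated solubility, set from predicted logS. Receptor: 5 mL 10% (v/v) hydroethanolic solution, 37±0.5 °C, 300 rpm, 48 h. 1 mL sampled at 1-48 h with replacement, stored -20 °C, quantified by ESI-MS flow injection. Flux from permeated amount versus time.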

[3] = Surface tension and critical micelle concentration, Du Noüy ring method; format: physicochemical; details: aqueous, 25±0.5 °C; mean ± SD, n=3
How it was run: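 Aqueous solutions freshly made at twice the predicted solubility as starting concentration. Du Noüy platinum ring force tensiometer, 25±0.5 °C; ring fully immersed, then slowly lifted, and force at detachment converted to surface tension. Static-zone surface tension compared with deionized water. Triplicate measurements.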

[4] = cited from earlier work
[5] = equilibrium zone, water; cited from earlier work
[6] = cited from earlier work; remark: listed apart in the source

Compound	stability range in the aqueous medium after 72 hours [1]	Residual drug in the donor phase [2]	Flux [2] [µg/cm^2 /h]	Permeated drug through the skin [2]	Unrecovered/ trapped drug [2]	CMC [3] [mg/L]	accumulation in the epidermis [4] [%]	experimental surface tension [5] [mN/m]	logP [6]
CCCCCCCCCC(=O)N[C@@H](CCCCN)C(=O)N[C@H](C(=O)O)[C@@H](C)O [Compound C10-KT]	96.6-103.7%	55.23±3.377%	0.032±0.009	2.3% and 2.314±1.087%	≈42%	42.24 ± 0.06			
CCCCCCCCCCCC(=O)N[C@@H](CCCCN)C(=O)N[C@H](C(=O)O)[C@@H](C)O [Compound C12-KT]	96.2-101.8%	21.49±7.454%	0.016±0.006	0.5% and 0.499±0.070%	≈78%	15.31 ± 0.05			
C[C@@H](O)[C@H](NC(=O)[C@@H](N)CCCCN)C(=O)O [KT, lysine-threonine, reference compound]	99.7-100.3%	97.7% and 97.73±1.688%	0.003±0.000	0.004% and 0.004±0.001%					
Pal-KTTKS							48	50.3±0.40	3.72
lysine-threonine-threonine-lysine-serine [KTTKS]								69.00±2.7	-3.54

Second part, led by results:

stability range in the aqueous medium after 72 hours [1]	Residual drug in the donor phase [2]	Flux [2] [µg/cm^2 /h]	Permeated drug through the skin [2]	Unrecovered/ trapped drug [2]	CMC [3] [mg/L]	Compound	accumulation in the epidermis [4] [%]	experimental surface tension [5] [mN/m]	logP [6]
98.9-101.6%	21.29±3.851%	1.084±0.085	33.2% and 33.24±9.562%	≈ 34%	194.95 ± 0.05	CCCCCCCC(=O)N[C@@H](CCCCN)C(=O)N[C@H](C(=O)O)[C@@H](C)O [Compound C8-KT]			
93.2-104.2%	4.197±1.308%	0.001±0.000	2.6% and 2.628±0.368%	≈93%	1.89 ± 0.44	CCCCCCCCCCCCCCCC(=O)N[C@@H](CCCCN)C(=O)N[C@H](C(=O)O)[C@@H](C)O [Compound C16-KT, reference compound]			
